According to ChEMBL document CHEMBL2331322, “Synthesis and antimicrobial activity of some new benzo and naphthonitrile derivatives” (2013):
Converted amounts (≈) assume the structure as drawn.

Columns and labels:
Format in all cases: functional
[1] = test system: Bacillus subtilis; assay: Antimicrobial activity against Bacillus subtilis at 1 mg/mL after 24 hrs by agar disc diffusion method; settings: read-out: DIZ
Summary of the method: (§1)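 Sterile 5 mm filter paper disks were impregnated with test solution in DMF (1 mg/mL) and placed on agar plates seeded with the test organism, in triplicate. Bacteria were incubated at 37 °C for 24 h and fungi for […] (so in the source). The read-out was the average inhibition zone diameter around the disks, in mm.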

[2] = test system: Botrytis fabae; assay: Antimicrobial activity against Botrytis fabae after 48 hrs by microdilution susceptibility test
Summary of the method: (§2)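 MIC was determined by broth microdilution, using Müller–Hinton broth for bacteria and Sabouraud liquid medium for fungi. Stocks were made in DMF and serially diluted twofold. Wells were inoculated at 10⁶ CFU/mL and plates incubated at 36 °C for 24–48 h, with controls included. Only compounds giving agar-diffusion zones >14 mm were tested.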

[3] = test system: Fusarium oxysporum; assay: Antimicrobial activity against Fusarium oxysporum after 48 hrs by microdilution susceptibility test; summary of the method: as §2
[4] = test system: Pseudomonas aeruginosa; assay: Antimicrobial activity against Pseudomonas aeruginosa after 24 hrs by microdilution susceptibility test; summary of the method: as §2
[5] = test system: Escherichia coli; assay: Antimicrobial activity against Escherichia coli after 24 hrs by microdilution susceptibility test; summary of the method: as §2
[6] = test system: Bacillus subtilis; assay: Antimicrobial activity against Bacillus subtilis after 24 hrs by microdilution susceptibility test; summary of the method: as §2
[7] = test system: Bacillus thuringiensis; assay: Antimicrobial activity against Bacillus thuringiensis after 24 hrs by microdilution susceptibility test; summary of the method: as §2
[8] = test system: Botrytis fabae; assay: Antimicrobial activity against Botrytis fabae at 1 mg/mL […] by agar disc diffusion method; settings: read-out: DIZ
[9] = test system: Fusarium oxysporum; assay: Antimicrobial activity against Fusarium oxysporum at 1 mg/mL after 48 hrs by agar disc diffusion method; settings: read-out: DIZ; summary of the method: as §1
[10] = test system: Pseudomonas aeruginosa; assay: Antimicrobial activity against Pseudomonas aeruginosa at 1 mg/mL after 24 hrs by agar disc diffusion method; settings: read-out: DIZ; summary of the method: as §1
[11] = test system: Escherichia coli; assay: Antimicrobial activity against Escherichia coli at 1 mg/mL after 24 hrs by agar disc diffusion method; settings: read-out: DIZ; summary of the method: as §1
[12] = test system: Bacillus thuringiensis; assay: Antimicrobial activity against Bacillus thuringiensis at 1 mg/mL after 24 hrs by agar disc diffusion method; settings: read-out: DIZ; summary of the method: as §1

MIC [2]	MIC [3]	MIC [4]	MIC [5]	MIC [6]	MIC [7]	Compound	zone of inhibition at 1000 µg/mL [1]	MBC [5]	MBC [6]	zone of inhibition at 1000 µg/mL [8]	zone of inhibition at 1000 µg/mL [9]	zone of inhibition at 1000 µg/mL [10]	zone of inhibition at 1000 µg/mL [11]	zone of inhibition at 1000 µg/mL [12]
12.5 µg/mL (≈ 40.4 µM)	12.5 µg/mL (≈ 40.4 µM)	25 µg/mL (≈ 80.8 µM)	25 µg/mL (≈ 80.8 µM)	6.25 µg/mL (≈ 20.2 µM)	12.5 µg/mL (≈ 40.4 µM)	N#Cc1ccccc1C(/N=N/c1ccc([N+](=O)[O-])cc1)C(N)=O (centres undefined)	33 mm	200 µg/mL (≈ 647 µM)	50 µg/mL (≈ 162 µM)	38 mm	35 mm	16 mm	15 mm	35 mm
25 µg/mL (≈ 75.2 µM)	50 µg/mL (≈ 150 µM)	50 µg/mL (≈ 150 µM)	50 µg/mL (≈ 150 µM)	25 µg/mL (≈ 75.2 µM)	25 µg/mL (≈ 75.2 µM)	CCOC(=O)c1c2[nH]c(=N)c3ccccc3c2nn1-c1ccccc1	33 mm	200 µg/mL (≈ 602 µM)	200 µg/mL (≈ 602 µM)	20 mm	33 mm	19 mm	20 mm	35 mm
50 µg/mL (≈ 136 µM)	25 µg/mL (≈ 68.2 µM)	25 µg/mL (≈ 68.2 µM)	50 µg/mL (≈ 136 µM)	25 µg/mL (≈ 68.2 µM)	50 µg/mL (≈ 136 µM)	CCOC(=O)c1c2[nH]c(=N)c3ccccc3c2nn1-c1ccc(Cl)cc1	33 mm	200 µg/mL (≈ 545 µM)	200 µg/mL (≈ 545 µM)	27 mm	16 mm	33 mm	25 mm	38 mm
50 µg/mL (≈ 144 µM)	50 µg/mL (≈ 144 µM)	50 µg/mL (≈ 144 µM)	50 µg/mL (≈ 144 µM)	25 µg/mL (≈ 72.2 µM)	50 µg/mL (≈ 144 µM)	CCOC(=O)c1c2[nH]c(=N)c3ccccc3c2nn1-c1ccc(C)cc1	32 mm	200 µg/mL (≈ 577 µM)	200 µg/mL (≈ 577 µM)	16 mm	25 mm	15 mm	15 mm	20 mm
50 µg/mL (≈ 138 µM)	25 µg/mL (≈ 69 µM)	50 µg/mL (≈ 138 µM)	50 µg/mL (≈ 138 µM)	50 µg/mL (≈ 138 µM)	25 µg/mL (≈ 69 µM)	CCOC(=O)c1c2[nH]c(=N)c3ccccc3c2nn1-c1ccc(OC)cc1	40 mm	200 µg/mL (≈ 552 µM)	200 µg/mL (≈ 552 µM)	19 mm	38 mm	20 mm	30 mm	37 mm
50 µg/mL (≈ 132 µM)	25 µg/mL (≈ 66.2 µM)	50 µg/mL (≈ 132 µM)	50 µg/mL (≈ 132 µM)	25 µg/mL (≈ 66.2 µM)	25 µg/mL (≈ 66.2 µM)	CCOC(=O)c1c2[nH]c(=N)c3ccccc3c2nn1-c1ccc([N+](=O)[O-])cc1	38 mm	200 µg/mL (≈ 530 µM)	200 µg/mL (≈ 530 µM)	20 mm	19 mm	16 mm	15 mm	37 mm
25 µg/mL (≈ 95.7 µM)	25 µg/mL (≈ 95.7 µM)	50 µg/mL (≈ 191 µM)	50 µg/mL (≈ 191 µM)	50 µg/mL (≈ 191 µM)	25 µg/mL (≈ 95.7 µM)	N=c1[nH]c2nn(-c3ccccc3)nc2c2ccccc12	33 mm	200 µg/mL (≈ 765 µM)	200 µg/mL (≈ 765 µM)	16 mm	20 mm	19 mm	20 mm	37 mm
12.5 µg/mL (≈ 50.8 µM)	12.5 µg/mL (≈ 50.8 µM)	12.5 µg/mL (≈ 50.8 µM)	25 µg/mL (≈ 102 µM)	12.5 µg/mL (≈ 50.8 µM)	25 µg/mL (≈ 102 µM)	N#Cc1ccccc1C(C#N)/N=N/c1ccccc1 (centres undefined)	37 mm	200 µg/mL (≈ 812 µM)	100 µg/mL (≈ 406 µM)	40 mm	38 mm	30 mm	33 mm	30 mm
6.25 µg/mL (≈ 22.3 µM)	6.25 µg/mL (≈ 22.3 µM)	12.5 µg/mL (≈ 44.5 µM)	6.25 µg/mL (≈ 22.3 µM)	3.12 µg/mL (≈ 11.1 µM)	6.25 µg/mL (≈ 22.3 µM)	N#Cc1ccccc1C(C#N)/N=N/c1ccc(Cl)cc1 (centres undefined)	42 mm	200 µg/mL (≈ 712 µM)	50 µg/mL (≈ 178 µM)	39 mm	38 mm	35 mm	37 mm	38 mm
25 µg/mL (≈ 96 µM)	12.5 µg/mL (≈ 48 µM)	25 µg/mL (≈ 96 µM)	25 µg/mL (≈ 96 µM)	12.5 µg/mL (≈ 48 µM)	25 µg/mL (≈ 96 µM)	Cc1ccc(/N=N/C(C#N)c2ccccc2C#N)cc1 (centres undefined)	35 mm	200 µg/mL (≈ 768 µM)	100 µg/mL (≈ 384 µM)	35 mm	33 mm	16 mm	30 mm	33 mm
12.5 µg/mL (≈ 45.2 µM)	12.5 µg/mL (≈ 45.2 µM)	25 µg/mL (≈ 90.5 µM)	12.5 µg/mL (≈ 45.2 µM)	6.25 µg/mL (≈ 22.6 µM)	12.5 µg/mL (≈ 45.2 µM)	COc1ccc(/N=N/C(C#N)c2ccccc2C#N)cc1 (centres undefined)	39 mm	50 µg/mL (≈ 181 µM)	100 µg/mL (≈ 362 µM)	38 mm	37 mm	30 mm	35 mm	36 mm
6.25 µg/mL (≈ 21.5 µM)	6.25 µg/mL (≈ 21.5 µM)	6.25 µg/mL (≈ 21.5 µM)	6.25 µg/mL (≈ 21.5 µM)	3.12 µg/mL (≈ 10.7 µM)	6.25 µg/mL (≈ 21.5 µM)	N#Cc1ccccc1C(C#N)/N=N/c1ccc([N+](=O)[O-])cc1 (centres undefined)	43 mm	100 µg/mL (≈ 343 µM)	50 µg/mL (≈ 172 µM)	40 mm	41 mm	35 mm	36 mm	37 mm
25 µg/mL (≈ 94.6 µM)	12.5 µg/mL (≈ 47.3 µM)	25 µg/mL (≈ 94.6 µM)	25 µg/mL (≈ 94.6 µM)	12.5 µg/mL (≈ 47.3 µM)	12.5 µg/mL (≈ 47.3 µM)	N#Cc1ccccc1C(/N=N/c1ccccc1)C(N)=O (centres undefined)	37 mm	200 µg/mL (≈ 757 µM)	100 µg/mL (≈ 378 µM)	15 mm	27 mm	31 mm	15 mm	37 mm
12.5 µg/mL (≈ 41.8 µM)	25 µg/mL (≈ 83.7 µM)	25 µg/mL (≈ 83.7 µM)	12.5 µg/mL (≈ 41.8 µM)	6.25 µg/mL (≈ 20.9 µM)	12.5 µg/mL (≈ 41.8 µM)	N#Cc1ccccc1C(/N=N/c1ccc(Cl)cc1)C(N)=O (centres undefined)	38 mm	100 µg/mL (≈ 335 µM)	50 µg/mL (≈ 167 µM)	16 mm	16 mm	15 mm	27 mm	33 mm
25 µg/mL (≈ 89.8 µM)	25 µg/mL (≈ 89.8 µM)	12.5 µg/mL (≈ 44.9 µM)	50 µg/mL (≈ 180 µM)	25 µg/mL (≈ 89.8 µM)	50 µg/mL (≈ 180 µM)	Cc1ccc(/N=N/C(C(N)=O)c2ccccc2C#N)cc1 (centres undefined)	31 mm	200 µg/mL (≈ 719 µM)	100 µg/mL (≈ 359 µM)	20 mm	38 mm	16 mm	15 mm	36 mm
50 µg/mL (≈ 170 µM)	25 µg/mL (≈ 84.9 µM)	25 µg/mL (≈ 84.9 µM)	12.5 µg/mL (≈ 42.5 µM)	25 µg/mL (≈ 84.9 µM)	12.5 µg/mL (≈ 42.5 µM)	COc1ccc(/N=N/C(C(N)=O)c2ccccc2C#N)cc1 (centres undefined)	32 mm	100 µg/mL (≈ 340 µM)	100 µg/mL (≈ 340 µM)	26 mm	16 mm	32 mm	30 mm	19 mm
		6.25 µg/mL (≈ 15.8 µM)	6.25 µg/mL (≈ 15.8 µM)	6.25 µg/mL (≈ 15.8 µM)	6.25 µg/mL (≈ 15.8 µM)	CC(=O)OCC1=C(C(=O)O)N2C(=O)[C@@H](NC(=O)Cc3cccs3)[C@H]2SC1 [CEPHALOTHIN]	36 mm					37 mm	38 mm	37 mm

Compound	MIC [2]	MIC [3]	MIC [4]	MIC [5]	MIC [6]	MIC [7]	zone of inhibition at 1000 µg/mL [1]	MBC [5]	MBC [6]	zone of inhibition at 1000 µg/mL [8]	zone of inhibition at 1000 µg/mL [9]	zone of inhibition at 1000 µg/mL [10]	zone of inhibition at 1000 µg/mL [11]	zone of inhibition at 1000 µg/mL [12]
N#CCc1ccccc1C#N	100 µg/mL (≈ 703 µM)	50 µg/mL (≈ 352 µM)	100 µg/mL (≈ 703 µM)	100 µg/mL (≈ 703 µM)	100 µg/mL (≈ 703 µM)	50 µg/mL (≈ 352 µM)	15 mm	200 µg/mL (≈ 1410 µM)	200 µg/mL (≈ 1410 µM)	15 mm	14 mm	15 mm	16 mm	15 mm
CC1(C)S[C@@H]2[C@H](NC(=O)[C@H](N)c3ccccc3)C(=O)N2[C@H]1C(=O)O [AMPICILLIN]				6.25 µg/mL (≈ 17.9 µM)	3.12 µg/mL (≈ 8.94 µM)		40 mm	25 µg/mL (≈ 71.5 µM)	50 µg/mL (≈ 143 µM)				38 mm	
O=C(N[C@H](CO)[C@H](O)c1ccc([N+](=O)[O-])cc1)C(Cl)Cl [CHLORAMPHENICOL]			6.25 µg/mL (≈ 19.3 µM)	6.25 µg/mL (≈ 19.3 µM)	3.12 µg/mL (≈ 9.67 µM)	3.12 µg/mL (≈ 9.67 µM)	44 mm					38 mm	37 mm	44 mm
C[C@@H]1C[C@@H]([C@H](O)CC2CC(=O)NC(=O)C2)C(=O)[C@@H](C)C1 [CYCLOHEXIMIDE]	3.12 µg/mL (≈ 11.1 µM)	3.12 µg/mL (≈ 11.1 µM)								42 mm	43 mm			
